Assay results as given in ChEMBL document CHEMBL1671846, “Discovery of a potent and short-acting oral calcilytic with a pulsatile secretion of parathyroid hormone” (ACS Med Chem Lett, 2011).
Calls of active or inactive are those of the source. The calls are words filed in the database; no cut-off is given here.

Columns and labels:
[1] = system: Rattus norvegicus; test: Antiosteoporotic activity in rat assessed as increase of serum parathyroid hormone level at 30 mg/kg, po after 15 to 30 mins relative to control; assay type: functional
Method in brief: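 Rats (n = 5) dosed orally. Serum PTH 1−34 measured, and the peak increase (Δ), taken at 15 or 30 min after dosing, compared with levels in vehicle-treated control rats.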

[2] = biological target: Cytochrome P450 2D6 (Homo sapiens, UniProt P10635); test: Inhibition of CYP2D6; assay type: ADME
[3] = biological target: T1, Extracellular calcium-sensing receptor (Homo sapiens, UniProt P41180); test: Antagonist activity at human CaSR expressed in rat PC12h cells by reporter gene assay; assay type: functional, cell-based, PC-12
T1 sequence (P41180 whole entry): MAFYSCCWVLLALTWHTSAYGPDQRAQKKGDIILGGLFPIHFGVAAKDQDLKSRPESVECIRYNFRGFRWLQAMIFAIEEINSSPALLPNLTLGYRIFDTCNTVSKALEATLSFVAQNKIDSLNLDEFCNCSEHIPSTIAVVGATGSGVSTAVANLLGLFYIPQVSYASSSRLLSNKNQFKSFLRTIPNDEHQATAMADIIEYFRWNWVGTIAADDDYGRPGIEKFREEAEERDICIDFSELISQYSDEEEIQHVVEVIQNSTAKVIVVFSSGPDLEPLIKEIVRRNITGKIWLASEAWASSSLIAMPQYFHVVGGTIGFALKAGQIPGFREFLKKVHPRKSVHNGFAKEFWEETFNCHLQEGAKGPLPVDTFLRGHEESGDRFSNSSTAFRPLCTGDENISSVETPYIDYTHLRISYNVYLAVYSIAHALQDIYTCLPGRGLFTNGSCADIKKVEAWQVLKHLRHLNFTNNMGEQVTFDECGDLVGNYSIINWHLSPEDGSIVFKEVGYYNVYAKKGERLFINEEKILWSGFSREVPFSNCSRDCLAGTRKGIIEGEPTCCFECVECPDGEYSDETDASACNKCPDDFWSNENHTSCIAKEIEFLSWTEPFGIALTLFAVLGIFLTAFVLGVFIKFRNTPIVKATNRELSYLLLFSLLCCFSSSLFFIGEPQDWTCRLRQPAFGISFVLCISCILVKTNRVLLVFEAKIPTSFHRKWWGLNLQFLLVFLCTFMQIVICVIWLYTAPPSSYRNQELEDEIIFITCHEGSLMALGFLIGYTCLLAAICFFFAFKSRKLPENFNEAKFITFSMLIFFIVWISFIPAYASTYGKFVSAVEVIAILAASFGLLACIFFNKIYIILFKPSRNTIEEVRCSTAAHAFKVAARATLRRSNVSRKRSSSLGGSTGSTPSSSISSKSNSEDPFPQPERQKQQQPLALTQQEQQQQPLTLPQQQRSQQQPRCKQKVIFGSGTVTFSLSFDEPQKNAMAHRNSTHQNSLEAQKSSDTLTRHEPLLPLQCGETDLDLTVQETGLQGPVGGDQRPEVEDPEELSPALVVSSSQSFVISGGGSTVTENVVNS
Method in brief: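 Human CaSR antagonism measured by reporter gene assay in PC12h cells. Values are means of three experiments.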

[4] = system: Rattus norvegicus; test: Antiosteoporotic activity in rat assessed as increase of serum parathyroid hormone level at 3 mg/kg, po after 15 to 30 mins relative to control; assay type: functional
Method in brief: (§1)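 Rats (n = 5) dosed orally. Serum PTH 1−34 peak increase (Δ) measured at 15 or 30 min and compared with vehicle-treated controls. Scored against the peak given by a 30 mg/kg oral reference aminopropandiol calcilytic: ++ >80%, + 50−80%, below that <50%.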

[5] = system: Rattus norvegicus; test: Antiosteoporotic activity in rat assessed as increase of serum parathyroid hormone level at 10 mg/kg, po after 15 to 30 mins relative to control; assay type: functional; method in brief: as §1
[6] = system: Rattus norvegicus; test: Antiosteoporotic activity in rat assessed as increase of serum parathyroid hormone level at 1 mg/kg, po after 15 to 30 mins relative to control; assay type: functional; method in brief: as §1
[7] = Inhibition of alpha2 adrenergic receptor up to 10 uM
[8] = Cmax in rat at 1 mg/kg, po; assay type: ADME, organism-based; design: dose 1 mg/kg, route oral; conditions: in vivo
[9] = Inhibition of serotonin receptor up to 10 uM
[10] = system: Rattus norvegicus; test: Antiosteoporotic activity in rat assessed as increase of serum parathyroid hormone level at 3 mg/kg, po after 15 mins; assay type: functional, organism-based; design: dose 3 mg/kg
Method in brief: (§2)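 Time course in rats (n = 5) after oral dosing of the hemisulfate salt. Serum PTH 1−34 levels followed over time, expressed as mean ± standard deviation.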

[11] = biological target: D(1A) dopamine receptor (Homo sapiens) (UniProt P21728); test: Inhibition of dopamine D1 receptor up to 10 uM
[12] = Oral bioavailability in rat at 1 mg/kg; assay type: ADME, organism-based; conditions: in vivo, read-out: Activity
[13] = Half life in rat at 1 mg/kg, po; assay type: ADME, organism-based; design: dose 1 mg/kg, route oral; conditions: in vivo
[14] = biological target: Beta-2 adrenergic receptor (Homo sapiens, UniProt P07550); test: Inhibition of beta2 adrenergic receptor
[15] = system: Rattus norvegicus; test: Antiosteoporotic activity in po dosed rat assessed as increase of serum parathyroid hormone level after 15 to 30 mins; assay type: functional, organism-based; method in brief: as §1
[16] = Tmax in rat at 1 mg/kg, po; assay type: ADME, organism-based; design: dose 1 mg/kg, route oral; conditions: in vivo
[17] = system: Rattus norvegicus; test: Antiosteoporotic activity in rat assessed as increase of serum parathyroid hormone level at 3 mg/kg, po after 2 hrs; assay type: functional, organism-based; design: dose 3 mg/kg; method in brief: as §2

Sequence of Cytochrome P450 2D6 (P10635 whole entry): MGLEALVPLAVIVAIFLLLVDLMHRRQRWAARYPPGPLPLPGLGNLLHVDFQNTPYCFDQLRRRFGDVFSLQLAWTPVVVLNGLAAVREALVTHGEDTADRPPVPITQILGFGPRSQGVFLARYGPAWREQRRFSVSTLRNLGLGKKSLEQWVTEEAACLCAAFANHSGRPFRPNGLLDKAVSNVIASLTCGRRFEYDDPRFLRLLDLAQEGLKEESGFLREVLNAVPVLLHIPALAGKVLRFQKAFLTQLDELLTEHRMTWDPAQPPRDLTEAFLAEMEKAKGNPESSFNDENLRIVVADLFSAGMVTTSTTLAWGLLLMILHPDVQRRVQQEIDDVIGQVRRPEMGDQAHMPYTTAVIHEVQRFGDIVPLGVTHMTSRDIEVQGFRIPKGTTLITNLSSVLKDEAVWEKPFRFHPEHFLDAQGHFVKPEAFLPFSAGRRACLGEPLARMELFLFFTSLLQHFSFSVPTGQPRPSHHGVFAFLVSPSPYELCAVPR
Sequence of Beta-2 adrenergic receptor (P07550 whole entry): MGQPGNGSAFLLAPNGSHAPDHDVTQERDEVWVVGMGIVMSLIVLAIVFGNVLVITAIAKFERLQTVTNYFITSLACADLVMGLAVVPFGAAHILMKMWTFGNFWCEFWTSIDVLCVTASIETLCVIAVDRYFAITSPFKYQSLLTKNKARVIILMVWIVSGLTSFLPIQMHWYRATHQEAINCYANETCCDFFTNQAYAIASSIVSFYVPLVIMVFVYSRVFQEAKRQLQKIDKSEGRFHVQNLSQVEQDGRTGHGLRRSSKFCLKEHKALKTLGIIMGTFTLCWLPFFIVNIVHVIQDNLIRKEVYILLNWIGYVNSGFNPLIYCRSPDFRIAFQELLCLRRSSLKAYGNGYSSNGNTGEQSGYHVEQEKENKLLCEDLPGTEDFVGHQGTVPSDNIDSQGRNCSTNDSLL
Sequence of D(1A) dopamine receptor (Homo sapiens) (P21728 whole entry): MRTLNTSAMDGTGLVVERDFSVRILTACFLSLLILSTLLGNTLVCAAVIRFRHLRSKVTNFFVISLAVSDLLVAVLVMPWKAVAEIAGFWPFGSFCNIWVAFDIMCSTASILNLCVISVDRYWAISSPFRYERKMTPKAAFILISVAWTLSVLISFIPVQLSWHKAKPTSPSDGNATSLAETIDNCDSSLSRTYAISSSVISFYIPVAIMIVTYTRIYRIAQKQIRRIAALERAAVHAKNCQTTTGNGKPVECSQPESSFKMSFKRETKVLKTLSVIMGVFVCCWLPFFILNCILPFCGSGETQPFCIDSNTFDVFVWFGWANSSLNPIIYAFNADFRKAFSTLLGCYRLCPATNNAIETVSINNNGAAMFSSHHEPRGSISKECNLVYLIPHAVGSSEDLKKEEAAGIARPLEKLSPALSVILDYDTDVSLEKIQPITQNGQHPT

Structure (SMILES) | IC50 [2] [nM] | IC50 [3] [nM] | Activity [4] [%] | also measured
Cc1ccccc1[C@H](OC[C@H](O)CNC(C)(C)Cc1ccc2ccccc2c1)C1CC1 | – | – | – | fold change (FC) [1]: 2
C[C@@H](OC[C@H](O)CNC(C)(C)Cc1ccc2ccccc2c1)c1ccccc1CC(=O)O | – | 2200 | – | –
C[C@@H](OC[C@H](O)CNC(C)(C)Cc1ccc2ccccc2c1)c1ccccc1CCC(=O)O | – | 24 | 50 | –
C[C@@H](OC[C@H](O)CNC(C)(C)Cc1ccc(Cl)c(F)c1)c1ccccc1-c1ccc(C(=O)O)cc1 | – | 23 | >80 | Activity [6]: 50%
CC(C)(Cc1ccc2ccccc2c1)NC[C@@H](O)COC(c1ccccc1C(=O)O)C1CC1 (mixture of isomers) | > 10000 | > 3000 | – | –
CC(C)(Cc1ccc2ccccc2c1)NC[C@@H](O)COC(c1cccc(C(=O)O)c1)C1CC1 (mixture of isomers) | > 10000 | 960 | – | –
CC(C)(Cc1ccc2ccccc2c1)NC[C@@H](O)COC(c1ccc(C(=O)O)cc1)C1CC1 (mixture of isomers) | – | > 3000 | – | –
CC(OC[C@H](O)CNC(C)(C)Cc1ccc2ccccc2c1)c1ccccc1C(=O)O (mixture of isomers) | – | > 3000 | – | –
CC(OC[C@H](O)CNC(C)(C)Cc1ccc2ccccc2c1)c1ccc(-c2ccc(C(=O)O)cc2)cc1 (mixture of isomers) | – | 1500 | – | –

The next lines start with results.

IC50 [2] [nM] | IC50 [3] [nM] | Structure (SMILES) | Activity [4] [%] | also measured
1200 | 18 | CC(C)(Cc1ccc2ccccc2c1)NC[C@@H](O)CO[C@@H](c1ccccc1CO)C1CC1 | – | –
> 10000 | 4 | C[C@@H](OC[C@H](O)CNC(C)(C)Cc1ccc2ccccc2c1)c1ccccc1-c1ccc(C(=O)O)cc1 | 50 | Activity [5]: >80%; Activity [6]: <50%
– | 5 | Cc1cc(-c2ccccc2[C@@H](C)OC[C@H](O)CNC(C)(C)Cc2ccc3ccccc3c2)ccc1C(=O)O | >80 | Activity [6]: <50%
– | 18 | CC(OC[C@H](O)CNC(C)(C)Cc1ccc2ccccc2c1)c1cccc(-c2ccc(C(=O)O)cc2)c1 (mixture of isomers) | – | –
– | 11 | CC(OC[C@H](O)CNC(C)(C)Cc1ccc2ccccc2c1)c1ccccc1-c1ccc(C(=O)O)cc1 (mixture of isomers) | – | –
11000 | 12 | Cc1cc(-c2ccccc2[C@@H](C)OC[C@H](O)CNC(C)(C)Cc2ccc(Cl)c(F)c2)ccc1C(=O)O [ENCALERET] | >80 | Activity [7]: inactive; Cmax [8]: 475 ng/mL; Activity [9]: inactive; Activity [5]: >80%; Activity [10]: Active; Activity [6]: >80%; Activity [11]: inactive; bioavailability [12]: 64%; half-life [13]: 1.8 h; IC50 [14]: 1700 nM; Activity [15]: Dose-dependent effect; Tmax [16]: 0.5 h; Activity [17]: inactive
